Measured values: publication PMC3314378 (Journal of Medicinal Chemistry, 2011)

Columns and labels:
[1] = In vitro metabolic stability in hepatic microsomes; assay type: in vitro ADME, rat; conditions: for metabolic stability in hepatic microsomes: presence of NADPH
Outline: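 Test compound (5 μM) incubated at 37 °C for specified times with rat liver microsomes (1 mg protein/ml) in 100 mM potassium phosphate buffer with NADPH 0 or 1 mM. Chilled, extracted with ice-cold ethyl acetate, dried under nitrogen, redissolved in acetonitrile:water 3:1 with 0.1% formic acid. Analysed by reverse-phase C18 LC (5–95% acetonitrile gradient, 16 min) and electrospray MS, scanning 150–1500 Da.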

[2] = system: 8-Br-cAMP-induced renal cyst growth in E13.5 embryonic kidneys; conditions: read-out: IC50 for inhibition of cyst growth; embryonic kidney culture; cited from earlier work
[3] = molecular target: human wildtype CFTR (Homo sapiens, UniProt P13569); assay: Fluorescence plate-reader assay of CFTR-mediated iodide influx; assay type: cell-based
Chain of human wildtype CFTR (P13569 whole entry): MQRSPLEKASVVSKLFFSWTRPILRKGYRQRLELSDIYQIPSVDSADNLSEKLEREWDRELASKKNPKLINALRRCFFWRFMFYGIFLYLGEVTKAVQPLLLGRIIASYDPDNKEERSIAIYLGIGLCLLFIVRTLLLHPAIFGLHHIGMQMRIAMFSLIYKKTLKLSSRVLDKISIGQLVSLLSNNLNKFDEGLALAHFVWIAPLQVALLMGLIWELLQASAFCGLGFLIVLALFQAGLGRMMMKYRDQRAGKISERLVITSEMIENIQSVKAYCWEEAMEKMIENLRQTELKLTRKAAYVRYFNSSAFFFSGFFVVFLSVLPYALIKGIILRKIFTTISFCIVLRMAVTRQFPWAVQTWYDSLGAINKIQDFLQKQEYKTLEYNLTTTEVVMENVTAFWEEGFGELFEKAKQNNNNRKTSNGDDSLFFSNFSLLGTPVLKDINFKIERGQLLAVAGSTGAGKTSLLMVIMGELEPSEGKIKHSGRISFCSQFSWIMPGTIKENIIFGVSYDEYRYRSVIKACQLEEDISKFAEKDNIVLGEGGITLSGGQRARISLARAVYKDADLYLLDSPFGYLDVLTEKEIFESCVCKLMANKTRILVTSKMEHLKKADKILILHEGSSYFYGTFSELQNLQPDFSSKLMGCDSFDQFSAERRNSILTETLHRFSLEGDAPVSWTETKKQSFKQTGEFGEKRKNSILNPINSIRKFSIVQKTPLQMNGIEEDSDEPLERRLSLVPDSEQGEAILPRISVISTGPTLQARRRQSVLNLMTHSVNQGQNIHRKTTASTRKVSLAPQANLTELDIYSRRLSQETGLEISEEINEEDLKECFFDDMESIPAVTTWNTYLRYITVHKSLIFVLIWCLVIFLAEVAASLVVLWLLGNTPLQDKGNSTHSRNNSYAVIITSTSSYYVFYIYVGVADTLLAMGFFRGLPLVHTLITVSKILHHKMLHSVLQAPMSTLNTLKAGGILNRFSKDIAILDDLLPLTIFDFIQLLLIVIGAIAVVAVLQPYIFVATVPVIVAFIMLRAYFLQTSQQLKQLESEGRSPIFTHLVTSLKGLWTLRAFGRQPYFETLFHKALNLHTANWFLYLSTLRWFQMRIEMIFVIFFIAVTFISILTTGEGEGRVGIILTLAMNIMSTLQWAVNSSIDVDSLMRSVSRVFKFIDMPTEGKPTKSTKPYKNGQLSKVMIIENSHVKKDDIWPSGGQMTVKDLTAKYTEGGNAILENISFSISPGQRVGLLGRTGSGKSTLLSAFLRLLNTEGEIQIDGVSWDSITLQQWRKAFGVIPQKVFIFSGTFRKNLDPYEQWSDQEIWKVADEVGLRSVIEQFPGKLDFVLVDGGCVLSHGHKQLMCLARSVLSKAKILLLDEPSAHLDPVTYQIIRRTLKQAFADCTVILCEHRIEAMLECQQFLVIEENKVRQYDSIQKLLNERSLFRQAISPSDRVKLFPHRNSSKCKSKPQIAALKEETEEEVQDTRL
Outline: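 FRT cells co-expressing human wild-type CFTR and YFP-H148Q were plated at 20,000 cells/well in Coon's modified F12 with 10% FBS and assayed 48 h later. After PBS washes, test compound was added for 45 min, then forskolin/IBMX/apigenin cocktail for 15 min. Fluorescence was read 2 s baseline, then 10 s after adding PBS with iodide replacing 137 mM chloride. Initial iodide influx rate by non-linear regression; n=4, S.E.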

[4] = system: 8-Br-cAMP-induced renal cyst growth in E13.5 embryonic kidneys; assay: Embryonic kidney organ culture model of PKD; set-up: species or system mouse
Outline: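 Mouse E13.5 metanephroi on porous culture inserts in DMEM/Ham's F-12 with L-glutamine, HEPES, insulin, transferrin, selenium, prostaglandin E, T3 and antibiotics. Kept at 37 °C in humidified CO2 for up to 8 days. Medium with 100 μM 8-Br-cAMP, with or without test compound (0, 0.1 or 1 μM), replaced every 12 h. Kidneys photographed by transmitted light at 520 nm; percentage cyst area = total cyst area / total kidney area.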

[5] = molecular target: CFTR (Homo sapiens, UniProt P13569); assay: Short-circuit current analysis of CFTR inhibition in CFTR-expressing FRT cells; assay type: cell-based
Chain of CFTR (P13569 whole entry): as above
Outline: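 Ussing chamber short-circuit current on CFTR-expressing FRT cell inserts under voltage clamp. Apical buffer 75 mM NaCl + 75 mM Na gluconate, basolateral 150 mM NaCl, pH 7.3, giving a transepithelial chloride gradient. Basolateral membrane permeabilized with 250 μg/mL amphotericin B. CFTR activated with forskolin (20 μM), then serial additions of increasing test compound concentrations, with current recorded continuously.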

Cn1c(=O)c2c(-c3ccccc3)n3c(c2n(C)c1=O)C(c1ccc(Br)o1)Oc1ccc([N+](=O)[O-])cc1-3 (stereo not drawn) [Compound 36]
metabolic stability in hepatic microsomes [1]: excellent metabolic stability

Cc1ccc(C2Nc3ccccc3-n3c(-c4ccccc4)c4c(=O)n(C)c(=O)n(C)c4c32)o1 (stereo not drawn) [Compound 8, 7,9-Dimethyl-11-phenyl-6-(5-methylfuran-2-yl)-5,6-dihydro-pyrimido-[4',5'-3,4]pyrrolo[1,2-a]quinoxaline-8,10-(7H,9H)-dione]
IC50 [2]: > 500 nM | loss in hepatic microsomes in the absence of NADPH ([1]; absence of NADPH (data not shown)): No loss | metabolic stability in hepatic microsomes [1]: poor metabolic stability

Cc1ccc(C2c3c4c(c(-c5ccccc5)n3-c3ccccc3N2C)c(=O)n(C)c(=O)n4C)o1 (stereo not drawn) [Compound 13]
CFTR inhibition activity [3]: weakly active

Cn1c(=O)c2c(-c3ccccc3)n3c(c2n(C)c1=O)C(c1ccc(Br)o1)Nc1ccccc1-3 (stereo not drawn) [Compound 18]
metabolic stability in hepatic microsomes [1]: substantially more stable than 8

Cn1c(=O)c2c(-c3ccccc3)n3c(c2n(C)c1=O)C(c1ccc(Br)o1)Oc1ccccc1-3 (stereo not drawn) [Compound 31]
metabolic stability in hepatic microsomes [1]: better stability than 8

CCOC(=O)c1ccc2c(c1)-n1c(-c3ccccc3)c3c(=O)n(C)c(=O)n(C)c3c1C(c1ccc(Br)o1)O2 (stereo not drawn) [Compound 40, Ethyl 6-(5-Bromofuran-2-yl)-7,9-dimethyl-8,10-dioxo-11-phenyl-7,8,9,10-tetrahydro-6H-benzo[b]pyrimido [4',5':3,4]pyrrolo[1,2-d][1,4]oxazine-2-carboxylate]
CFTR inhibition activity [3]: strongly inhibited CFTR

Cn1c(=O)c2c(-c3ccccc3)n3c(c2n(C)c1=O)C(c1ccc(Br)o1)Oc1ccc(C(=O)O)cc1-3 (stereo not drawn) [Compound 42, 6-(5-Bromofuran-2-yl)-7,9-dimethyl-8,10-dioxo-11-phenyl-7,8,9,10-tetrahydro-6H-benzo[b]pyrimido [4',5':3,4]pyrrolo [1,2-d][1,4]oxazine-2-carboxylic acid]
improvement of potency for inhibition of renal cystogenesis ex vivo over 8 [4]: > 5 fold | improvement of metabolic stability compared to 8 ([1]; hepatic microsomes): > 10 fold | metabolic stability in hepatic microsomes [1]: excellent stability | extent of CFTR inhibition [5]: fully inhibited CFTR
